In ChEMBL document CHEMBL4177560, “Functional evaluation of synthetic flavonoids and chalcones for potential antiviral and anticancer properties” (Bioorg Med Chem Lett, 2017) one finds inhibition, IC50 and Activity data, which are given here for 19 compounds.

Values after ≈ are worked out from the molar mass of the structure shown. Active and inactive are the calls of the source. The rule behind the calls is not given here. Some results are limits rather than exact numbers.

Assay [1] addresses Serine/threonine-protein kinase mTOR (Homo sapiens) (UniProt P42345). Put plainly: Inhibition of mTOR signaling pathway in human Huh7.5 cells infected with FLAG-tagged HCV genotype 2a JFH-1 assessed as reduction in ratio of viral NS3 to cellular GAPDH protein level up to 50 uM after 72 hrs by Western blot analysis. It counts as cell-based. The method, boiled down:
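Huh7.5 cells were infected with genotype 2a JFH1-FLAG and co-treated at up to 50 μM for 72 h. NS3 and GAPDH were read by Western blot, and the NS3:GAPDH ratio was expressed relative to DMSO-treated cells.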

The test system of another assay is Ishikawa. Put plainly: Inhibition of estradiol-induced proliferation in human Ishikawa cells after 72 hrs by Cell-titer-Glo assay. Format: functional, cell-based.
The subject of another assay is MCF7. The assay is described as follows: Inhibition of estradiol-induced proliferation in human MCF7 cells after 72 hrs by Cell-titer-Glo assay. Format: functional, cell-based. The conditions noted are these: MCF7, 72 h.
The test system of the next assay is MDA-MB-231. Put plainly: Inhibition of estradiol-induced proliferation in human MDA-MB-231 cells after 72 hrs by Cell-titer-Glo assay. It counts as functional, cell-based. The conditions noted are these: MDA-MB-231, 72 h.
The target of assay [2] is Serine/threonine-protein kinase mTOR (Homo sapiens) (UniProt P42345). The assay is described as follows: Inhibition of mTOR signaling pathway in human GS5 cells infected with HCV genotype 1b assessed as reduction in ratio of viral NS3 to cellular GAPDH protein level at 10 uM after 72 hrs by Western blot analysis. Format: cell-based. The method, boiled down: (§1)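 SGR2a (genotype 2a) or GS5 (genotype 1b) replicon cells were treated for 72 h, either at a single 10 μM dose or at increasing concentrations. Extracted proteins were blotted for NS3 and GAPDH, and blots plus repeats were quantified densitometrically as NS3:GAPDH ratio versus DMSO control (100%).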

Assay [3] has the same target. Put plainly: Inhibition of mTOR signaling pathway (unknown origin) in sub-genomic replicon 2A cells assessed as reduction in ratio of viral NS3 to cellular GAPDH protein level at 10 uM after 72 hrs by Western blot analysis. The method, boiled down:
as §1
(In antiviral work, replicon cells carry a viral genome segment that copies itself.)

The target is the same in assay [4]. Put plainly: Inhibition of mTOR signaling pathway in human Huh7.5 cells assessed as reduction in S6K1 levels at 0.5 to 10 uM after 72 hrs by Western blot analysis. It counts as cell-based. The method, boiled down:
(§2)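 Naïve, HCV-free Huh7.5 cells were incubated with increasing compound concentrations. Western blot analysis covered phospho-rps6, total rps6, S6K1 and actin.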

Assay [5] has as its system Hepatitis C virus. The assay is described as follows: Antiviral activity against HCV genotype 2a infected in human Huh7.5 cells electroporated with viral RNA assessed as […] reduction in ratio of viral NS3 to cellular GAPDH protein level up to 50 uM after 72 hrs by Western blot analysis. The conditions noted are these: Hepacivirus hominis. (In western blotting, separated proteins are transferred to a membrane and probed.)

Assay [6] addresses Serine/threonine-protein kinase mTOR (Homo sapiens) (UniProt P42345). Put plainly: Inhibition of mTOR signaling pathway (unknown origin) in sub-genomic replicon 2A cells assessed as reduction in ratio of phosphorylated S6K1 protein level at 0.1 uM after 72 hrs by Western blot analysis. The method, boiled down:
(§3)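 SGR2a replicon cells were incubated with increasing compound concentrations for 72 h. Western blots were run for total rps6, phospho-rps6, phospho-S6K1 and GAPDH, and blots plus repeats were quantified as p-rps6 relative to GAPDH or to total rps6.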

Assay [7] shares this target. Put plainly: Inhibition of mTOR signaling pathway (unknown origin) in sub-genomic replicon 2A cells assessed as reduction in ratio of viral NS3 to cellular GAPDH protein level at 0.5 to 1 uM after 72 hrs by Western blot analysis relative to control. The method, boiled down:
as §1

Assay [8] has the same target. Put plainly: Inhibition of mTOR signaling pathway (unknown origin) in human GS5 cells infected with HCV genotype 1b assessed as reduction in ratio of viral NS3 to cellular GAPDH protein level at 5 uM after 72 hrs by Western blot analysis relative to control. It counts as cell-based. The method, boiled down:
as §1

Assay [9] has the same target. The assay is described as follows: Inhibition of mTOR signaling pathway in human Huh7.5 cells assessed as reduction in rps6 protein levels at 0.5 to 10 uM after 72 hrs by Western blot analysis. It counts as cell-based. The method, boiled down: as §2
The target is the same in assay [10]. Put plainly: Inhibition of mTOR signaling pathway (unknown origin) in sub-genomic replicon 2A cells assessed as reduction in ratio of viral NS3 to cellular GAPDH protein level at 5 uM after 72 hrs by Western blot analysis relative to control. The method, boiled down: as §1
The target is the same in assay [11]. Put plainly: Inhibition of mTOR signaling pathway (unknown origin) in human GS5 cells infected with HCV genotype 1b assessed as reduction in ratio of viral NS3 to cellular GAPDH protein level at 0.5 to 1 uM after 72 hrs by Western blot analysis relative to control. Format: cell-based. The method, boiled down: as §1
The subject of assay [12] is Hepatitis C virus. Put plainly: Antiviral activity against HCV genotype 2a infected in human Huh7.5 cells assessed as reduction in viral RNA level at 0.1 to 10 uM after 72 hrs by qPCR analysis. It counts as functional, organism-based. The following applies: Hepacivirus hominis.
For assay [13], the target named is Serine/threonine-protein kinase mTOR (Homo sapiens) (UniProt P42345). Put plainly: Inhibition of mTOR signaling pathway (unknown origin) in sub-genomic replicon 2A cells assessed as reduction in ratio of phosphorylated rps6 protein level to rps6 protein level at 0.5 to 10 uM after 72 hrs by Western blot analysis relative to control. The method, boiled down:
as §3

Assay [14] deals with Hepatitis C virus. Put plainly: Antiviral activity against HCV genotype 1b infected in human GS5 cells assessed as reduction in viral RNA level at 0.1 to 10 uM after 72 hrs by qPCR analysis. The conditions noted are these: Hepacivirus hominis. It counts as functional, organism-based. The method, boiled down:
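GS5 genotype 1b replicon cells were treated for 72 h across 0.1–10 μM. Total RNA was extracted, and HCV RNA and GAPDH mRNA were quantified by qPCR with HCV-specific primers.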
In general terms: In qPCR the cycle at which signal appears reflects the starting amount.

Assay [15] addresses Serine/threonine-protein kinase mTOR (Homo sapiens) (UniProt P42345). Put plainly: Inhibition of mTOR signaling pathway (unknown origin) in sub-genomic replicon 2A cells assessed as reduction in ratio of phosphorylated rps6 protein level to rps6 protein level after 72 hrs by Western blot analysis. The method, boiled down:
as §3

The term inhibition denotes the relative decrease from the control value, in per cent. `COc1cc(-c2oc3c(Cl)cc(Cl)cc3c(=O)c2O)cc(OC)c1OC`: the inhibition entry in assay [1] is “inactive”.

Broadly, the IC50 is the midpoint of a concentration-inhibition curve. Read a low IC50 as greater potency in that assay. Regarding `COc1ccc(-c2oc3c(Cl)cc(Cl)cc3c(=O)c2O)cc1OC`, the inhibition entry in assay [1] is “inactive”. The half-inhibitory concentration (IC50) in the assay with Ishikawa, in the assay on MCF7 and in the assay on MDA-MB-231 was over 36.7 µg/mL in each case.

As to `COc1ccc(-c2oc3c([N+](=O)[O-])cc(C)cc3c(=O)c2O)cc1OC`, the inhibition entry in [1] is “inactive”. The IC50 in the assay on Ishikawa, in the assay with MCF7 and in the assay with MDA-MB-231 was over 35.7 µg/mL throughout.

Take `COc1ccc(-c2cc(=O)c3cc(C)cc([N+](=O)[O-])c3o2)cc1OC`: the inhibition result in assay [1] was “inactive”.

As to `Cl.O=C(c1ccc(OCCN2CCCCC2)cc1)c1c(-c2ccc(O)cc2)sc2cc(O)ccc12` [RALOXIFENE HYDROCHLORIDE], the IC50 was 10.5 µg/mL in the assay with Ishikawa, 0.98 µg/mL with MCF7 and 11.2 µg/mL in the assay on MDA-MB-231.

As for `COc1ccc(-c2oc3c(Br)cc(Br)cc3c(=O)c2O)cc1OC`, the inhibition entry in assay [1] is “inactive”.

Take `COc1cc(OC)c(C(=O)C#Cc2cc(OC)c(OC)c(OC)c2)c(O)c1C`: the inhibition entry in assay [2], in assay [1] and in assay [3] was “Active” each time.

As for `COc1cc(-c2oc3c([N+](=O)[O-])cc(C)cc3c(=O)c2O)cc(OC)c1OC`, in assay [1], the inhibition result is “inactive”.

Consider `COc1ccc(C#CC(=O)c2cc(Br)cc(Br)c2O)cc1OC`, for which the inhibition result in assay [4], in assay [2], in [6], in [1], in [9] and in assay [3] was “Active” throughout. In addition, the outcome in the assay with Hepatitis C virus [5] was inactive. The inhibition entry in assay [7] and in [11] was “inactive” throughout. The inhibition in assay [8], in [10] and in assay [13] was 50% in each case. In addition, in the assay on Hepatitis C virus [12], the outcome was Active.

As for `COc1cc(C#CC(=O)c2cc(Cl)cc(Cl)c2O)cc(OC)c1OC`, the inhibition entry in assay [2], in assay [1] and in assay [3] was “Active” throughout.

For `CCCCCc1c(OC)cc(OC)c(C(=O)C#Cc2cc(OC)c(OC)c(OC)c2)c1O`, the inhibition entry in assay [2] and in assay [3] was “Active” in each case. The inhibition entry in assay [1] is “inactive”.

With `COc1cc(O)c(C(=O)C#Cc2cc(OC)c(OC)c(OC)c2)c(OC)c1`, the outcome in the assay with Hepatitis C virus [14] and with Hepatitis C virus [5] was inactive. Moreover, the inhibition result in [2], in assay [1], in [3] and in assay [15] was “Active” each time. Besides, the inhibition entry in [7] and in [11] was “inactive” in each case. Besides, the inhibition in assay [8] and in assay [10] was 50% throughout. Further, in the assay on Hepatitis C virus [12], the outcome was Active.

`COc1cc(-c2cc(=O)c3cc(Cl)cc(Cl)c3o2)cc(OC)c1OC`: in assay [1], the inhibition result is “inactive”.

For the compound `COc1cc(-c2oc3c(Br)cc(Br)cc3c(=O)c2O)cc(OC)c1OC`, the inhibition entry in assay [1] was “inactive”.

As for `COc1ccc(-c2cc(=O)c3cc(Br)cc(Br)c3o2)cc1OC`, the inhibition entry in [1] is “inactive”.

In the assay on MCF7, `CC/C(=C(\c1ccc(O)cc1)c1ccc(OCCN(C)C)cc1)c1ccccc1` [AFIMOXIFENE] registered an IC50 of 0.95 µg/mL (≈ 2.45 µM).

On to `COc1cc(-c2cc(=O)c3cc(C)cc([N+](=O)[O-])c3o2)cc(OC)c1OC`, for which, in assay [1], the inhibition result is “inactive”.

For `COc1ccc(C#CC(=O)c2cc(Cl)cc(Cl)c2O)cc1OC`, the inhibition entry in assay [2], in assay [1], in assay [8], in [10] and in assay [3] was “Active” in each case. In the assay on Hepatitis C virus [5], the outcome was inactive. Also, the inhibition result in [7] and in assay [11] was “inactive” in each case. Besides, the values for the IC50 in the assay with Ishikawa, in the assay on MCF7 and in the assay on MDA-MB-231 were 5.85 µg/mL (≈ 16.7 µM), 3.3 µg/mL (≈ 9.4 µM) and 1.98 µg/mL (≈ 5.64 µM), respectively.

For `COc1ccc(C#CC(=O)c2cc(C)cc([N+](=O)[O-])c2O)cc1OC`, the inhibition entry in assay [2], in assay [1] and in [3] was “Active” in each case. Moreover, the outcome in the assay with Hepatitis C virus [5] was inactive. The figures for the IC50 with Ishikawa, in the assay on MCF7 and with MDA-MB-231 were 1.43 µg/mL (≈ 4.19 µM), 2.24 µg/mL (≈ 6.56 µM) and 0.99 µg/mL (≈ 2.9 µM), respectively.
